From ChEMBL document CHEMBL1150680, “Anti-inflammatory constituents and new pterocarpanoid of Crotalaria pallida” (J Nat Prod, 2003)

What was measured:
[1] = test system: N9; experiment: Antiinflammatory activity in LPS/IFN-gamma-stimulated mouse N9 cells assessed as inhibition of nitric oxide production pretreated 1 hr before LPS/IFNgamma challenge
[2] = test system: RAW264.7; experiment: Antiinflammatory activity in LPS-stimulated mouse RAW264.7 cells assessed as inhibition of nitric oxide production pretreated 1 hr before LPS challenge; type: functional, cell-based
Procedure, shortened: (§1)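 RAW 264.7 mouse macrophage-like cells in DMEM with 10% FCS, plated at 2 × 10⁵ cells/well and adhered overnight. Pretreated with test drug or DMSO (final ≤0.5%) for 1 h at 37 °C, then stimulated with LPS (E. coli 0111:B4, 1 μg/mL) for 24 h. Nitrite in the medium was measured by Griess reaction (A550) against a NaNO₂ standard curve. Mean ± SEM, n = 3.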

[3] = Antiinflammatory activity in fMLP/cytochalasin B stimulated rat neutrophils assessed as inhibition of lysozyme release at 3 ug/ml preincubated for 10 mins measured 45 mins after fMLP/cytochalasin B challenge relative to control; type: functional; details: Neutrophil
Procedure, shortened: (§2)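 Rat blood neutrophils were isolated in EDTA by dextran sedimentation, Ficoll-Hypaque and hypotonic lysis, then suspended in HBSS at 1 × 10⁷ cells/mL. Preincubated 10 min at 37 °C with drug or DMSO (final ≤0.5%), then challenged with fMLP (1 μM)/cytochalasin B (5 μg/mL). After 45 min, supernatant lysozyme and β-glucuronidase were expressed as percent of the Triton X-100 total content.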

[4] = Antiinflammatory activity in fMLP/cytochalasin B stimulated rat neutrophils assessed as beta-glucuronidase release at 10 uM preincubated for 10 mins measured 45 mins after fMLP/cytochalasin B challenge relative to control; type: functional, Neutrophil
Procedure, shortened: as §2

[5] = Antiinflammatory activity in fMLP/cytochalasin B stimulated rat neutrophils assessed as beta-glucuronidase release at 1 ug/ml preincubated for 10 mins measured 45 mins after fMLP/cytochalasin B challenge relative to control; type: functional, Neutrophil; details: in the assay text read “1 uM” for “1 ug/ml”
Procedure, shortened: as §2

[6] = test system: N9; experiment: Toxicity in LPS/IFN-gamma-stimulated mouse N9 cells assessed as LDH release at 30 uM; type: cell-based; details: n9, 30 µM
Procedure, shortened: (§3)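 Cytotoxicity in LPS-stimulated RAW 264.7 or LPS/IFN-γ-stimulated N9 cultures, assessed by LDH release assay and trypan blue exclusion.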

[7] = test system: N9; experiment: Antiinflammatory activity in LPS/IFN-gamma-stimulated mouse N9 cells assessed as inhibition of nitric oxide production at 10 uM pretreated 1 hr before LPS/IFNgamma challenge relative to control
[8] = Antiinflammatory activity in fMLP/cytochalasin B stimulated rat neutrophils assessed as lysozyme release at 10 uM preincubated for 10 mins measured 45 mins after fMLP/cytochalasin B challenge relative to control; type: functional, Neutrophil
Procedure, shortened: as §2

[9] = test system: RAW264.7; experiment: Antiinflammatory activity in LPS-stimulated mouse RAW264.7 cells assessed as inhibition of nitric oxide production at 10 uM pretreated 1 hr before LPS challenge relative to control; type: functional
Procedure, shortened: as §1

[10] = Antiinflammatory activity in fMLP/cytochalasin B stimulated rat neutrophils assessed as beta-glucuronidase release at 3 ug/ml preincubated for 10 mins measured 45 mins after fMLP/cytochalasin B challenge relative to control; type: functional, Neutrophil; details: in the assay text read “3 uM” for “3 ug/ml”
Procedure, shortened: as §2

[11] = Antiinflammatory activity in fMLP/cytochalasin B stimulated rat neutrophils assessed as inhibition of lysozyme release at 10 uM preincubated for 10 mins measured 45 mins after fMLP/cytochalasin B challenge relative to control; type: functional; details: Neutrophil
Procedure, shortened: as §2

[12] = Antiinflammatory activity in fMLP/cytochalasin B stimulated rat neutrophils assessed as inhibition of beta-glucuronidase release at 10 uM preincubated for 10 mins measured 45 mins after fMLP/cytochalasin B challenge relative to control; type: functional, Neutrophil; design: Activity: scale not given: the % may be the effect or the level left
Procedure, shortened: as §2

[13] = Antiinflammatory activity in fMLP/cytochalasin B stimulated rat neutrophils assessed as inhibition of beta-glucuronidase release preincubated for 10 mins measured 45 mins after fMLP/cytochalasin B challenge; type: functional, cell-based; details: Neutrophil
Procedure, shortened: as §2

[14] = Antiinflammatory activity in fMLP/cytochalasin B stimulated rat neutrophils assessed as inhibition of lysozyme release preincubated for 10 mins measured 45 mins after fMLP/cytochalasin B challenge; type: functional, cell-based; details: Neutrophil
Procedure, shortened: as §2

[15] = Antiinflammatory activity in fMLP/cytochalasin B stimulated rat neutrophils assessed as lysozyme release at 1 ug/ml preincubated for 10 mins measured 45 mins after fMLP/cytochalasin B challenge relative to control; type: functional, Neutrophil; details: in the assay text read “1 uM” for “1 ug/ml”
Procedure, shortened: as §2

[16] = test system: N9; experiment: Antiinflammatory activity in LPS/IFN-gamma-stimulated mouse N9 cells assessed as inhibition of nitric oxide production at 3 uM pretreated 1 hr before LPS/IFNgamma challenge relative to control; type: functional
Procedure, shortened: (§4)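 N9 murine microglial line in Iscove's modified DMEM with 5% heat-inactivated FCS, 8 × 10⁴ cells/well. Pretreated for 1 h at 37 °C with drug or DMSO (final ≤0.5%), then stimulated with LPS (10 ng/mL) plus IFN-γ (10 unit/mL) for 24 h. Medium nitrite was read by Griess reaction at 550 nm with a NaNO₂ standard. Mean ± SEM, n = 3.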

[17] = Antiinflammatory activity in fMLP/cytochalasin B stimulated rat neutrophils assessed as lysozyme release at 3 ug/ml preincubated for 10 mins measured 45 mins after fMLP/cytochalasin B challenge relative to control; type: functional, Neutrophil; details: in the assay text read “3 uM” for “3 ug/ml”
Procedure, shortened: as §2

[18] = test system: RAW264.7; experiment: Toxicity in LPS-stimulated mouse RAW264.7 cells assessed as LDH release at 30 uM; type: cell-based; details: raw264.7, 30 µM
Procedure, shortened: as §3

[19] = test system: RAW264.7; experiment: Antiinflammatory activity in LPS-stimulated mouse RAW264.7 cells assessed as inhibition of nitric oxide production at 30 uM pretreated 1 hr before LPS challenge relative to control; type: functional
Procedure, shortened: as §1

[20] = Antiinflammatory activity in fMLP/cytochalasin B stimulated rat neutrophils assessed as inhibition of beta-glucuronidase release at 3 uM preincubated for 10 mins measured 45 mins after fMLP/cytochalasin B challenge relative to control; design: scale not given: the % may be the effect or the level left
[21] = Antiinflammatory activity in fMLP/cytochalasin B stimulated rat neutrophils assessed as inhibition of beta-glucuronidase release at 1 ug/ml preincubated for 10 mins measured 45 mins after fMLP/cytochalasin B challenge relative to control; type: functional, Neutrophil; design: scale not given: the % may be the effect or the level left; details: in the assay text read “1 uM” for “1 ug/ml”
Procedure, shortened: as §2

[22] = test system: RAW264.7; experiment: Antiinflammatory activity in LPS-stimulated mouse RAW264.7 cells assessed as inhibition of nitric oxide production at 3 uM pretreated 1 hr before LPS challenge relative to control; type: functional
Procedure, shortened: as §1

[23] = Antiinflammatory activity in fMLP/cytochalasin B stimulated rat neutrophils assessed as beta-glucuronidase release at 30 uM preincubated for 10 mins measured 45 mins after fMLP/cytochalasin B challenge relative to control; type: functional, Neutrophil
Procedure, shortened: as §2

[24] = test system: N9; experiment: Antiinflammatory activity in LPS-stimulated mouse N9 cells assessed as inhibition of nitric oxide production at 1 uM pretreated 1 hr before LPS challenge relative to control; type: functional
Procedure, shortened: as §4

[25] = Antiinflammatory activity in fMLP/cytochalasin B stimulated rat neutrophils assessed as lysozyme release at 30 uM preincubated for 10 mins measured 45 mins after fMLP/cytochalasin B challenge relative to control; type: functional, Neutrophil
Procedure, shortened: as §2

[26] = Antiinflammatory activity in fMLP/cytochalasin B stimulated rat neutrophils assessed as inhibition of lysozyme release at 30 uM preincubated for 10 mins measured 45 mins after fMLP/cytochalasin B challenge relative to control; type: functional; details: Neutrophil
Procedure, shortened: as §2

[27] = Antiinflammatory activity in fMLP/cytochalasin B stimulated rat neutrophils assessed as inhibition of beta-glucuronidase release at 30 uM preincubated for 10 mins measured 45 mins after fMLP/cytochalasin B challenge relative to control; type: functional; details: Neutrophil, read-out: INH
Procedure, shortened: as §2

IC50 [1]	IC50 [2]	IC50 [13]	SMILES	Activity [4]	Activity [6]	inhibition at 10 µM [7]	Activity [8]	inhibition at 10 µM [9]	inhibition at 10 µM [11]	inhibition at 3 µM [16]	Activity [18]	inhibition at 30 µM [19]	inhibition at 3 µM [22]	further results
3.6 µM	2.3 µM		CC(=N)NCc1cccc(CN)c1 [1400W]											
	23 µM	7.8 µM	C=C(C)c1cc2c3c(ccc2o1)[C@@H]1COc2cc(O)ccc2[C@@H]1O3 [CROTAFURAN A]	16.5%	Toxic	45.6%	23.6%	20.6%	56.2%	15.4%	Toxic	59.5%	-5.1%	inhibition at 3 µg/mL [3]: 14%; Activity [5]: 34.7%; Activity [10]: 24.8%; Activity [12]: 55.8%; IC50 [14]: 9.5 µM; Activity [15]: 54.2%; Activity [17]: 46.9%; Activity [20]: 33.4%; Activity [21]: 6.9%
9.4 µM	19 µM		CC(=O)c1cc2c3c(ccc2o1)[C@@H]1COc2cc(O)ccc2[C@@H]1O3 [CROTAFURAN B]	37.7%	Toxic	50.4%	58.9%	25.6%	-7.8%	29%	Toxic	64.4%	3.2%	Activity [23]: 35.3%; inhibition at 1 µM [24]: 4.2%; Activity [25]: 55.1%; inhibition at 10 µM ([12]; Rattus norvegicus, Neutrophil): -0.9%; inhibition at 30 µM [26]: -0.4%; inhibition at 30 µM [27]: 5.1%
		12.2 µM	CN1CCN(CCCN2c3ccccc3Sc3ccc(C(F)(F)F)cc32)CC1 [TRIFLUOPERAZINE]											
